Measurements as given in ChEMBL document CHEMBL1157624, “Targeting Alzheimer's disease: Novel indanone hybrids bearing a pharmacophoric fragment of AP2238” (Bioorg Med Chem, 2010).

Assays:
[1] = target: T1, Acetylcholinesterase (Homo sapiens, UniProt P22303); assay: Inhibition of human recombinant AChE preincubated for 20 mins before substrate addition by Ellman's method
[2] = target: Cholinesterase (Homo sapiens, UniProt P06276); assay: Inhibition of human BuChE preincubated for 20 mins before substrate addition by Ellman's method
Chain of Cholinesterase (P06276 whole entry): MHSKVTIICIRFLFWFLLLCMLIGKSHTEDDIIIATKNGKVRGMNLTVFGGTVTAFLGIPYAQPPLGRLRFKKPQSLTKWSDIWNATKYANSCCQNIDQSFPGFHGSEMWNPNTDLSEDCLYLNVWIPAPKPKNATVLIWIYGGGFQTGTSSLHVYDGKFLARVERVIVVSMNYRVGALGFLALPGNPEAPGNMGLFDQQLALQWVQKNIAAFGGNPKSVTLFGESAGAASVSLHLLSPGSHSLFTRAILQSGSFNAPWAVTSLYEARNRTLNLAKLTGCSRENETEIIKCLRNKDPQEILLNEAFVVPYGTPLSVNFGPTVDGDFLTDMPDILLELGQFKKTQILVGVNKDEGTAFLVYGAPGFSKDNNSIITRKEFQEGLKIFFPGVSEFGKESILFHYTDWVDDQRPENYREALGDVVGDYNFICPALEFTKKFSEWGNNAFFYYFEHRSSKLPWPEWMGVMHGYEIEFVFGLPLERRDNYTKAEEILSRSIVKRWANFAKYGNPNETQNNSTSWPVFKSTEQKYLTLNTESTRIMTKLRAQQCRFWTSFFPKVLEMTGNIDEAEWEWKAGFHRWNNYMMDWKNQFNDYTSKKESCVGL
Procedure, shortened: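 Ellman assay using BuChE from human serum at 0.02 unit/mL in 0.1 M potassium phosphate pH 8.0 with 340 µM DTNB. Compound and enzyme preincubated 20 min at 37 °C, then 550 µM butyrylthiocholine iodide added. Blank lacks enzyme. Five concentrations chosen to give 20–80% inhibition, each in triplicate. IC50 read graphically from log concentration vs % inhibition. Mean of two independent measurements.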

[3] = organism: Homo sapiens; assay: Selectivity ratio of IC50 for human BuChE to human recombinant AChE
Procedure, shortened: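 Ellman assay in 0.1 M potassium phosphate pH 8.0 with 340 µM DTNB, enzyme at 0.02 unit/mL: human recombinant AChE with 550 µM acetylthiocholine, serum-derived human BuChE with 550 µM butyrylthiocholine. Compounds preincubated with enzyme 20 min at 37 °C. IC50 from five-point curves run in triplicate, mean of two experiments. Ratio = IC50 BuChE / IC50 AChE.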

[4] = target: T1, Acetylcholinesterase; assay: Inhibition of human recombinant AChE-mediated hydrolysis of acetylcholine by Lineweaver-Burke plot analysis
Procedure, shortened: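 Steady-state kinetics on human recombinant AChE with acetylthiocholine as substrate at low concentrations (0.60–0.06 mM) and inhibitor at increasing concentrations (range 0–50 nM). Initial velocities were plotted as 1/v versus 1/[ATCh]. Plots were fitted by weighted least squares, taking the variance of v as a constant percentage of v, to estimate the competitive inhibition constant Ki.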

[5] = target: T1, Acetylcholinesterase; assay: Inhibition of human recombinant AChE-induced amyloid beta (1-40) aggregation at 100 uM by thioflavin T fluorescence assay
Procedure, shortened: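 Abeta40, lyophilised from HFIP and dissolved in DMSO, held at final 230 µM. Co-incubated with human recombinant AChE at final 2.30 µM (Abeta:AChE 100:1), with or without inhibitor at final 100 µM. Incubation 24 h at room temperature in 0.215 M sodium phosphate pH 8.0, run in duplicate. ThT read in glycine–NaOH pH 8.5 at ex 446/em 490 nm, subtracting ThT and AChE background. % inhibition = 100 − (IFi/IFo × 100).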

[6] = Inhibition of amyloid beta (1-42) self-aggregation at 10 uM after 24 hrs by thioflavin T-based fluorometric assay
Procedure, shortened: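 Abeta42 from stable 500 µM stock, incubated at final 50 µM in 10 mM phosphate buffer pH 8.0 with 10 mM NaCl, 30 °C for 24 h, with or without compound at 10 µM. Diluted into 50 mM glycine–NaOH pH 8.5 with 1.5 µM thioflavin T. Fluorescence read by 300 s scan at ex 446/em 490 nm, plateau values averaged after ThT background subtraction. % inhibition taken from ± inhibitor intensity ratio.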

T1 sequence (P22303 whole entry): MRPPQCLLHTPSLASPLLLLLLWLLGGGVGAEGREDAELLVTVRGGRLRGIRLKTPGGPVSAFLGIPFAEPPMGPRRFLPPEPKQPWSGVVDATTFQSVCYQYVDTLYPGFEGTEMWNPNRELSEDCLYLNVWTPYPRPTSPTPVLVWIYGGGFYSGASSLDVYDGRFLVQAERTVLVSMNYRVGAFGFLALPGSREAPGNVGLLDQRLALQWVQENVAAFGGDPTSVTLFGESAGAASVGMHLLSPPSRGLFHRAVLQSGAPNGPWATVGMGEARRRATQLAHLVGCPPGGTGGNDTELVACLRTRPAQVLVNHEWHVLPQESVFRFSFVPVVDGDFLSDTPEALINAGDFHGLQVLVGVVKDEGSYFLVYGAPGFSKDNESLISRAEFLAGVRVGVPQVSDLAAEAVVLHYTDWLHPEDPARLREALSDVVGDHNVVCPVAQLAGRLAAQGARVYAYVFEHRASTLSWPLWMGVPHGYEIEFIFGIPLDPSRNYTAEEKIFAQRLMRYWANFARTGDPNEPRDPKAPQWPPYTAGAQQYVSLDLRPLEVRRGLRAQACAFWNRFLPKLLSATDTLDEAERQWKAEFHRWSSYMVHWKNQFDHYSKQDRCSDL

| SMILES | IC50 [1] [µM] | IC50 [2] [µM] | Ratio IC50 [3] | Ki [4] [µM] | inhibition [5] [%] | inhibition [6] [%] |
| --- | --- | --- | --- | --- | --- | --- |
| CN(Cc1ccccc1)Cc1ccc(/C=C2\Cc3ccc(OCCCCN4CCOCC4)cc3C2=O)cc1 | 0.89 | 99.8 | 112 |  |  |  |
| CN(Cc1ccccc1)Cc1ccc(/C=C2\CCc3cc(OCCCCCN4CCCCC4)ccc3C2=O)cc1 | 0.052 | 5.01 | 96.3 | 0.0611 | 48.3 | 26.9 |
| CCN(CC)CCCCOc1ccc2c(c1)C(=O)/C(=C/c1ccc(CN(C)Cc3ccccc3)cc1)C2 | 0.89 | 3.52 | 3.95 |  |  |  |
| CN(Cc1ccccc1)Cc1ccc(/C=C2\Cc3ccccc3C2=O)cc1 | 11.7 | 29.9 | 2.55 |  |  |  |
| CN(Cc1ccccc1)Cc1ccc(/C=C2\Cc3ccc(OCCCCCN4CCCCC4)cc3C2=O)cc1 | 0.2 | 7.7 | 38.5 |  | 46.8 | 27.9 |
| COc1ccc2c(c1)CC/C(=C\c1ccc(CN(C)Cc3ccccc3)cc1)C2=O | 0.11 | 90.3 | 820 |  |  |  |
| COc1ccc2c(c1)C(=O)/C(=C/c1ccc(CN(C)Cc3ccccc3)cc1)CC2 | 5.38 | 135 | 25.1 |  |  |  |
| CCN(Cc1ccccc1)Cc1ccc(/C=C2\Cc3ccc(OC)cc3C2=O)cc1 | 4.93 | 98.1 | 19.9 |  |  |  |
| CCN(CC)CCCCCCOc1ccc2c(c1)C(=O)/C(=C/c1ccc(CN(C)Cc3ccccc3)cc1)C2 | 0.38 | 20.5 | 53.9 |  |  |  |
| CCN(CC)CCCCCCCOc1ccc2c(c1)C(=O)/C(=C/c1ccc(CN(C)Cc3ccccc3)cc1)C2 | 0.51 | 33 | 64.7 |  |  |  |
| COc1cc2c(cc1OC)C(=O)C(CC1CCN(Cc3ccccc3)CC1)C2 (stereo not given) |  |  |  |  |  | < 5 |
| CCN(CC)CCOc1ccc2c(c1)C/C(=C\c1ccc(CN(C)Cc3ccccc3)cc1)C2=O | 2.9 | 22.5 | 7.76 |  |  |  |
| COc1ccc2c(c1)C(=O)/C(=C/c1ccc(CN(C)Cc3ccccc3)cc1)C2 | 0.63 | 7.93 | 12.6 |  | < 5 | < 5 |
| CCN(CC)CCCCOc1ccc2c(c1)C/C(=C\c1ccc(CN(C)Cc3ccccc3)cc1)C2=O | 3.95 | 22.9 | 5.8 |  |  |  |
| COc1cc2cc(-c3ccc(CN(C)Cc4ccccc4)cc3)c(=O)oc2cc1OC |  |  | 1110 |  |  | < 5 |
| CCN(CC)CCCOc1ccc2c(c1)C(=O)/C(=C/c1ccc(CN(C)Cc3ccccc3)cc1)C2 | 1.32 | 11.9 | 9.01 |  |  |  |
| COc1cc2c(cc1OC)C(=O)/C(=C/c1ccc(CN(C)Cc3ccccc3)cc1)CC2 | 0.18 | 72.8 | 404 |  |  |  |
| CN(Cc1ccccc1)Cc1ccc(/C=C2\Cc3ccc(OCCCCN4CCCCC4)cc3C2=O)cc1 | 0.18 | 10 | 55.5 |  |  |  |
| CCN(CC)CCCCCOc1ccc2c(c1)C(=O)/C(=C/c1ccc(CN(C)Cc3ccccc3)cc1)C2 | 0.19 | 2.7 | 14.2 |  | 29.7 | 27.7 |
| CCN(CC)CCCOc1ccc2c(c1)C/C(=C\c1ccc(CN(C)Cc3ccccc3)cc1)C2=O | 1.61 | 11.4 | 7.08 |  |  |  |
| CCN(CC)CCOc1ccc2c(c1)C(=O)/C(=C/c1ccc(CN(C)Cc3ccccc3)cc1)C2 | 1.53 | 11.9 | 7.77 |  |  |  |
| CCN(CC)CCCCCOc1ccc2c(c1)CC/C(=C\c1ccc(CN(C)Cc3ccccc3)cc1)C2=O | 0.056 | 8.05 | 144 |  | 42.9 | 26.4 |
| COc1cc2c(cc1OC)C(=O)/C(=C/c1ccc(CN(C)Cc3ccccc3)cc1)C2 | 1.14 | 144 | 126 |  |  |  |
| COc1ccc2c(c1)C/C(=C\c1ccc(CN(C)Cc3ccccc3)cc1)C2=O | 28.7 | 21.1 | 0.73 |  |  |  |
